# Experimental data published in PMC2989669 (Bioorganic & medicinal chemistry letters, 2010).
# What was measured:
# MIF-CD74 binding = target: T1, MIF-CD74 binding (Homo sapiens, UniProt P14174); experiment: MIF-CD74 binding assay; details: for IC50 or max % inhib CD74 (result in words): MIF-CD74 binding assay
# T1 sequence (P14174 2-115 limits assumed): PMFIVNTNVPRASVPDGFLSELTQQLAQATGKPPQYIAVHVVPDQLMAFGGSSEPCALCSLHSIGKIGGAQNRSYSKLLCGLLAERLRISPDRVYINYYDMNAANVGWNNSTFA
# human MIF = target: T2, human MIF (Homo sapiens, UniProt P14174); experiment: MIF tautomerase assay using 4-hydroxyphenylpyruvate; type: biochemical; details: for IC50 or max % inhib 4-HPP (result in words): tautomerase assay
# T2 sequence (P14174 2-115 limits assumed): T1 sequence (P14174 2-115 limits assumed)
# Outline: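 Recombinant human MIF; tautomerase activity measured with 4-hydroxyphenylpyruvate (4-HPP) as substrate. Test compounds were run from 1 nM to 1 mM. IC50 was reported. Where inhibition plateaued below 50%, the maximum percent inhibition was reported instead.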
# [1] = system: MIF-dependent ERK1/2 phosphorylation; experiment: MIF-dependent ERK1/2 phosphorylation in human fibroblasts; type: cell-based; details: human primary fibroblasts, MIF […] trimer, compound 8 nM, 30 min
# MIF tautomerase = details: cited from earlier work
compound,measurement,setting,value
Oc1ccc(-c2cn(Cc3ccccc3)nn2)cc1 [3a],IC50,MIF-CD74 binding,> 1000 µM
COc1ccccc1Cn1cc(-c2ccc(O)cc2)nn1 [3d],IC50 or max % inhib 4-HPP (result in words),human MIF,Agon
same,effect on MIF-dependent ERK1/2 phosphorylation,[1],enhances ERK1/2 phosphorylation
same,IC50 or max % inhib CD74 (result in words),MIF-CD74 binding,Agon
CCOC(=O)c1cc2ccc(O)cc2oc1=O [compound 1],tautomerase inhibition (reported potency),MIF tautomerase,7 µM
Cc1ccccc1Cn1cc(-c2ccc(O)cc2)nn1 [3b],IC50,MIF-CD74 binding,> 1000 µM
Cc1cccc(Cn2cc(-c3ccc(O)cc3)nn2)c1 [3c],IC50,MIF-CD74 binding,> 1000 µM
Oc1ccc(-n2cc(-c3cncc4ccccc34)nn2)cc1 [5c],IC50 or max % inhib 4-HPP (result in words),human MIF,Agon
same,effect on MIF-dependent ERK1/2 phosphorylation,[1],enhances ERK1/2 phosphorylation
same,IC50 or max % inhib CD74 (result in words),MIF-CD74 binding,Agon
COc1cccc(Cc2cn(-c3ccc(O)cc3)nn2)c1OC [4i],IC50,MIF-CD74 binding,> 1000 µM
Oc1ccc(-n2cc(-c3cccnc3)nn2)cc1 [5a],IC50 or max % inhib 4-HPP (result in words),human MIF,Agon
same,effect on MIF-dependent ERK1/2 phosphorylation,[1],enhances ERK1/2 phosphorylation
same,IC50 or max % inhib CD74 (result in words),MIF-CD74 binding,Agon
Oc1ccc(-n2cc(Cc3cccc(O)c3)nn2)cc1 [4d],IC50,human MIF,> 1000 µM
same,IC50,MIF-CD74 binding,> 1000 µM
COc1ccc(Cn2cc(-c3ccc(O)cc3)nn2)cc1 [3f],IC50,MIF-CD74 binding,> 1000 µM
O=C(O)c1cccc(Cn2cc(-c3ccc(O)cc3)nn2)c1 [3i],IC50,MIF-CD74 binding,> 1000 µM
Oc1ccc(-n2cc(-c3cccc4ccccc34)nn2)cc1 [5b],IC50,MIF-CD74 binding,> 1000 µM
COC(=O)c1cccc(Cn2cc(-c3ccc(O)cc3)nn2)c1 [3h],IC50,human MIF,~1 µM
same,IC50,MIF-CD74 binding,~1 µM
COc1cccc(Cn2cc(-c3ccc(O)cc3)nn2)c1OC [3g],IC50,human MIF,~1 µM
same,effect on MIF-dependent ERK1/2 phosphorylation,[1],strongly inhibits
same,IC50,MIF-CD74 binding,~1 µM
COC(=O)CC1CC(c2ccc(O)cc2)=NO1 (stereo not shown) [compound 2],tautomerase inhibition (reported potency),MIF tautomerase,7 µM
